From ChEMBL document CHEMBL1909507, “Substituted phenyl 4-(2-oxoimidazolidin-1-yl)benzenesulfonamides as antimitotics. Antiproliferative, antiangiogenic and antitumoral activity, and quantitative structure-activity relationships” (Eur J Med Chem, 2011)
Calls of active or inactive are those of the source. No cut-off for these calls is given here.

Tests used:
M21 [1] = assay: Cell cycle arrest in human M21 cells assessed as accumulation at G0/G1 phase at 5 times IC50 after 24 hrs using propidium iodide staining by flow cytometric analysis (reference value: 61%); format: functional
In short: (§1)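 Cells were trypsinized, fixed in ice-cold ethanol, treated with RNase, and stained with propidium iodide (1 mg/mL stock) for 1 h on ice. Cell-cycle distribution was measured by flow cytometry.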

M21 [2] = assay: Cell cycle arrest in human M21 cells assessed as accumulation at S phase at 5 times IC50 after 24 hrs using propidium iodide staining by flow cytometric analysis (reference value: 30%); format: functional; in short: as §1
M21 [3] = assay: Cell cycle arrest in human M21 cells assessed as accumulation at G2/M phase at 5 times IC50 after 24 hrs using propidium iodide staining by flow cytometric analysis (reference value: 9%); format: functional; in short: as §1
MDA-MB-231 [4] = assay: Displacement of N,N'-ethylenebis(iodoacetamide) from beta-tubulin colchicine-binding site in human MDA-MB-231 cells at 1000 times IC50 preincubated for 2 hrs before N,N'-ethylenebis(iodoacetamide) addition measured after 1.5 hrs by chemiluminescence assay; format: cell-based
In short: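 EBI (100, final) was added for 1.5 h at 37 °C with drug present; control was 0.5% DMSO. Sonicated lysates (20 µg protein) were run on 10% SDS-PAGE and blotted with anti-β-tubulin TUB 2.1. The β-tubulin–EBI adduct was scored by ECL.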

M21 [5] = assay: Disruption of cytoskeleton microtubule structure of human M21 cells at 5 times IC50 after 16 hrs by indirect immunofluorescence assay; format: functional, cell-based
In short: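 Cells were fixed in 3.7% formaldehyde, permeabilized with saponin, and stained with anti-β-tubulin TUB 2.1, Alexa-488 anti-mouse secondary and DAPI. Fluorescence microscopy was used for imaging.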

[6] = Toxicity against fertilized chicken embryo assessed as mortality at 3 ug, iv by CAM assay; format: organism-based, Gallus gallus; conditions: in vivo, read-out: Activity
In short: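 HT-1080 fibrosarcoma cells (3.5 × 10⁵ cells/egg) grafted onto the chorioallantoic membrane of fertilized chicken eggs (10 days preincubation). On day 11, drug in DMSO diluted into excipient (ethanol:cremophor:PBS 6.25:6.25:87.5) given iv at 3 µg per egg. Chick mortality recorded over 7-day tumor growth period. Untreated eggs as negative controls and for normalization. Cumulative results from two independent experiments, 10–12 eggs each.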

HT-1080 [7] = assay: Antitumor activity against human HT1080 cells xenografted in chicken chorioallantoic membrane assessed as inhibition of tumor growth at 1 to 3 ug, iv measured on day 17 by CAM assay; format: functional
In short: (§2)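 Fertilized chicken eggs were incubated 10 days, then 3.5 × 10⁵ HT-1080 cells/egg were applied to the exposed chorioallantoic membrane. On day 11, drug was given iv in DMSO diluted in excipient (ethanol:cremophor:PBS 6.25:6.25:87.5). Read-out was tumor wet weight as % of untreated eggs, plus chick mortality. Data were pooled from two independent experiments of 10–12 eggs each.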

HT-1080 [8] = assay: Antiangiogenic activity in human HT1080 cells xenografted in chicken chorioallantoic membrane assessed as vascular disruption at 1 to 3 ug, iv measured on day 17 by CAM assay; format: functional
CHO-TAX 5-6 [9] = assay: Ratio of IC50 for paclitaxel-resistant CHO-TAX 5-6 cells to IC50 for CHO cells; format: functional, Cricetulus griseus
In short: (§3)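 Each ratio is the IC50 in the resistant line divided by the IC50 in its parental line (CHO for CHO-TAX 5-6 and CHO-VV 3-2; CEM for CEM-VLB).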

CHO-VV 3-2 [10] = assay: Antiproliferative activity against colchicine and vinblastine-resistant CHO-VV 3-2 cells after 48 hrs by SRB assay; format: functional, cell-based; conditions: Cricetulus griseus, CHO-VV 3-2, 48 h
In short: (§4)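 Adherent cells were seeded per line (e.g. HT-29 5000, M21 3500, MCF7 7500, CHO and CHO-VV 3-2 and CHO-TAX 5-6 1000 cells/well) and grown 24 h at 37 °C, 5% CO₂. DMSO-solubilized drug was diluted in medium and added at 1000–0.98 nM for 48 h. Cells were fixed with cold 10% TCA and stained with 0.1% sulforhodamine B, with absorbance read at 530–565 nm.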

CHO-VV 3-2 [11] = assay: Ratio of IC50 for colchicine and vinblastine-resistant CHO-VV 3-2 cells to IC50 for CHO cells; format: functional, Cricetulus griseus; in short: as §3
[12] = Antiproliferative activity against human multidrug-resistant CEM/VLB cells after 48 hrs by SRB assay; format: functional
CCRF-CEM [13] = assay: Ratio of IC50 for human multidrug-resistant CEM/VLB cells to IC50 for human CEM cells; format: functional; in short: as §3
HT-1080 [14] = assay: Antitumor activity against human HT1080 cells xenografted in chicken chorioallantoic membrane assessed as inhibition of tumor growth at 3 ug, iv measured on day 17 by CAM assay; format: functional; in short: as §2
HT-29 = assay: Antiproliferative activity against human HT-29 cells after 48 hrs by SRB assay; format: functional, cell-based; conditions: HT-29, 48 h; in short: as §4
M21 [15] = assay: Antiproliferative activity against human M21 cells after 48 hrs by SRB assay; format: functional, cell-based; conditions: M21, 48 h; in short: as §4
MCF7 = assay: Antiproliferative activity against human MCF7 cells after 48 hrs by SRB assay; format: functional, cell-based; conditions: MCF7, 48 h; in short: as §4
K562 = assay: Antiproliferative activity against human K562 after 48 hrs by SRB assay; format: functional, cell-based; conditions: K562, 48 h
L1210 = assay: Antiproliferative activity against mouse L1210 after 48 hrs by SRB assay; format: functional, cell-based; conditions: L1210, 48 h
DU-145 = assay: Antiproliferative activity against human DU145 after 48 hrs by SRB assay; format: functional, cell-based; conditions: DU-145, 48 h
HT-1080 [16] = assay: Antiproliferative activity against human HT1080 after 48 hrs by SRB assay; format: functional, cell-based; conditions: HT-1080, 48 h; in short: as §4
MDA-MB-231 [17] = assay: Antiproliferative activity against human MDA-MB-231 after 48 hrs by SRB assay; format: functional, cell-based; conditions: MDA-MB-231, 48 h
SK-OV-3 = assay: Antiproliferative activity against human SKOV3 after 48 hrs by SRB assay; format: functional, cell-based; conditions: SK-OV-3, 48 h; in short: as §4
CCRF-CEM [18] = assay: Antiproliferative activity against human CEM after 48 hrs by SRB assay; format: functional, cell-based
CHO-TAX 5-6 [19] = assay: Antiproliferative activity against paclitaxel-resistant CHO-TAX 5-6 cells after 48 hrs by SRB assay; format: functional, cell-based; conditions: Cricetulus griseus, CHO-TAX 5-6, 48 h; in short: as §4
[20] = Antiproliferative activity against mouse B16F0 after 48 hrs by SRB assay
[21] = Antiproliferative activity against mouse P388D1 after 48 hrs by SRB assay; conditions: P388D1, 48 h
CHO = assay: Antiproliferative activity against Chinese hamster CHO after 48 hrs by SRB assay; conditions: Cricetulus griseus

For `COc1ccc(/C=C\c2cc(OC)c(OC)c(OC)c2)cc1O` [COMBRETASTATIN A4], the Activity (M21 [1]) was 2%, the Activity (M21 [2]) was 0% and the Activity (M21 [3]) was 98%. The Activity (MDA-MB-231 [4]) was “Active”, the Activity (M21 [5]) was “Active” and the mortality [6] was 45%. The “growth inhibition (GI)” value (HT-1080 [7]) was 45% and the Activity (HT-1080 [8]) was 48%.

In the case of `Cc1cc(C)cc(NS(=O)(=O)c2ccc(N3CCNC3=O)cc2)c1`, the “Ratio IC50” value (CHO-TAX 5-6 [9]) is reported as 0.57, the IC50 (CHO-VV 3-2 [10]) is reported as 0.25 µM and the “Ratio IC50” value (CHO-VV 3-2 [11]) is reported as 1.2. For the same compound, the IC50 [12] was 0.4 µM, the “Ratio IC50” value (CCRF-CEM [13]) was 2.4 and the Activity (M21 [1]) was 1%. The Activity (M21 [2]) was 21%, the Activity (M21 [3]) was 78% and the Activity (MDA-MB-231 [4]) was “Active”. The Activity (M21 [5]) was “Active”, the mortality [6] was 8% and the inhibition (HT-1080 [14]) was “inactive”. It also gave an IC50 (HT-29) of 0.082 µM, an IC50 (M21 [15]) of 0.063 µM and an IC50 (MCF7) of 0.1 µM. For the same compound, the IC50 (K562) was 0.11 µM, the IC50 (L1210) was 0.11 µM and the IC50 (DU-145) was 0.43 µM. For the same compound, the IC50 (HT-1080 [16]) was 0.15 µM, the IC50 (MDA-MB-231 [17]) was 1.22 µM and the IC50 (SK-OV-3) was 0.19 µM. The IC50 (CCRF-CEM [18]) was 0.17 µM, the IC50 (CHO-TAX 5-6 [19]) was 0.12 µM and the IC50 [20] was 0.26 µM. The IC50 [21] was 0.21 µM and the IC50 (CHO) was 0.21 µM.
